Data from ChEMBL document CHEMBL4152356, “Amphipathic sulfonamidobenzamides mimicking small antimicrobial marine natural products; investigation of antibacterial and anti-biofilm activity against antibiotic resistant clinical isolates” (Bioorg Med Chem, 2018).

Key:
[1] = tested on: Staphylococcus epidermidis; assay: Antibacterial activity against methicillin resistant Staphylococcus epidermidis RP62A ATCC 35984/CCUG 31568 after 48 hrs by microdilution method; assay type: functional; settings: RP62A ATCC 35984/CCUG 31568, 48 h
Method in brief: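 Broth microdilution (modified CLSI M07-A9) against the MRSE reference strain. Inoculum of about 2.5-3 × 10^4 cells/ml in Mueller-Hinton broth mixed 1:1 with serial compound dilutions; final DMSO ≤1%. Incubated 35 °C, 48 h.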

[2] = tested on: Corynebacterium glutamicum; assay: Antibacterial activity against Corynebacterium glutamicum ATCC 13032 after 48 hrs by microdilution method; assay type: functional; settings: ATCC 13032, 48 h
Method in brief: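 Broth microdilution (CLSI M07-A9, modified) in Mueller-Hinton broth; inoculum about 2.5-3 × 10^4 cells/ml mixed 1:1 with serial compound dilutions. Stock solutions in up to 100% DMSO, final DMSO ≤1%. Incubated 35 °C for 48 h.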

[3] = Selectivity index, ratio of EC50 for human RBC to MIC for methicillin resistant Staphylococcus epidermidis RP62A ATCC 35984/CCUG 31568; assay type: toxicity; settings: human red blood cells (RBC), read-out: Selectivity Index
Method in brief: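 SI = hemolytic EC50 / MRSE MIC. Hemolysis: washed human RBCs (heparinized blood, healthy adult donor) at 10% in PBS pH 7.4, mixed 9:1 with serial compound dilutions, 37 °C for 1 h. 0.05% Triton X-100 set 100% lysis, 0.5% DMSO set baseline. MIC from MHB microdilution, 35 °C, […].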

Staphylococcus aureus [4] = assay: Antibacterial activity against Staphylococcus aureus clinical isolates after 24 hrs by microdilution method; assay type: functional
Method in brief: (§1)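 Clinical isolate screen by broth microdilution with about 1-1.2 × 10^6 cells/ml and 24 h incubation. MIC is the lowest concentration with no growth. For isolate collections, MIC90 is the MIC inhibiting ≥90% of isolates. Multidrug resistance was defined as resistance to at least […] antimicrobial class.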

Enterococcus sp. = assay: Antibacterial activity against Enterococcus sp. clinical isolates after 24 hrs by microdilution method; assay type: functional; method in brief: as §1
Escherichia coli [5] = assay: Antibacterial activity against Escherichia coli clinical isolates after 24 hrs by microdilution method; assay type: functional; method in brief: as §1
Pseudomonas aeruginosa [6] = assay: Antibacterial activity against Pseudomonas aeruginosa clinical isolates after 24 hrs by microdilution method; assay type: functional; method in brief: as §1
Staphylococcus aureus [7] = assay: Antibacterial activity against methicillin resistant Staphylococcus aureus N315 clinical isolate after 24 hrs by microdilution method; assay type: functional; settings: N315, 24 h
Method in brief: (§2)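 Broth microdilution in Mueller-Hinton broth (modified CLSI M07-A9), clinical isolates at about 1-1.2 × 10^6 cells/ml. Inoculum mixed 1:1 with serial compound dilutions; stocks made in up to 100% DMSO, final DMSO ≤1%. Incubated 24 h.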

Staphylococcus aureus [8] = assay: Antibacterial activity against methicillin resistant Staphylococcus aureus NCTC 10442 clinical isolate after 24 hrs by microdilution method; assay type: functional; settings: NCTC 10442, 24 h; method in brief: as §2
Staphylococcus aureus [9] = assay: Antibacterial activity against methicillin resistant Staphylococcus aureus 85/2082 clinical isolate after 24 hrs by microdilution method; assay type: functional; settings: 85/2082, 24 h; method in brief: as §2
Staphylococcus aureus [10] = assay: Antibacterial activity against methicillin resistant Staphylococcus aureus WIS clinical isolate after 24 hrs by microdilution method; assay type: functional; method in brief: as §2
Staphylococcus aureus [11] = assay: Antibacterial activity against methicillin resistant Staphylococcus aureus IHT 99040 clinical isolate after 24 hrs by microdilution method; assay type: functional; settings: IHT 99040, 24 h; method in brief: as §2
Enterococcus faecium [12] = assay: Antibacterial activity against vancomycin resistant Enterococcus faecium 50,901,530 clinical isolate after 24 hrs by microdilution method; assay type: functional; settings: Enterococcus faecium, 50,901,530, 24 h; method in brief: as §2
Enterococcus faecium [13] = assay: Antibacterial activity against vancomycin resistant Enterococcus faecium K36-18 clinical isolate after 24 hrs by microdilution method; assay type: functional; settings: K36-18, 24 h; method in brief: as §2
Enterococcus faecium [14] = assay: Antibacterial activity against vancomycin resistant Enterococcus faecium 50,758,899 clinical isolate after 24 hrs by microdilution method; assay type: functional; settings: Enterococcus faecium, 50,758,899, 24 h; method in brief: as §2
Enterococcus faecium [15] = assay: Antibacterial activity against vancomycin resistant Enterococcus faecium TUH50-22 clinical isolate after 24 hrs by microdilution method; assay type: functional; settings: TUH50-22, 24 h; method in brief: as §2
Escherichia coli [16] = assay: Antibacterial activity against oxacillinase 48-producing Escherichia coli 50,579,417 clinical isolate after 24 hrs by microdilution method; assay type: functional; settings: Escherichia coli, 50,579,417, 24 h; method in brief: as §1
Escherichia coli [17] = assay: Antibacterial activity against New Delhi metallo-beta-lactamase 1-producing Escherichia coli 50,676,002 clinical isolate after 24 hrs by microdilution method; assay type: functional; settings: Escherichia coli, 50,676,002, 24 h; method in brief: as §1
Escherichia coli [18] = assay: Antibacterial activity against New Delhi metallo-beta-lactamase 1-producing Escherichia coli 50,739,822 clinical isolate after 24 hrs by microdilution method; assay type: functional; settings: Escherichia coli, 50,739,822, 24 h; method in brief: as §1
Pseudomonas aeruginosa [19] = assay: Antibacterial activity against Verona integron-encoded metallo-beta-lactamase 4-producing Pseudomonas aeruginosa K3473 clinical isolate after 24 hrs by microdilution method; assay type: functional; settings: K3473, 24 h; method in brief: as §1
Pseudomonas aeruginosa [20] = assay: Antibacterial activity against imipenem 14-type carbapenemase-producing Pseudomonas aeruginosa K4424 clinical isolate after 24 hrs by microdilution method; assay type: functional; settings: K4424, 24 h; method in brief: as §1
Pseudomonas aeruginosa [21] = assay: Antibacterial activity against New Delhi metallo-beta-lactamase 1-producing Pseudomonas aeruginosa 50,692,172 clinical isolate after 24 hrs by microdilution method; assay type: functional; settings: Pseudomonas aeruginosa, 50,692,172, 24 h; method in brief: as §1
Klebsiella pneumoniae [22] = assay: Antibacterial activity against KPC2-producing Klebsiella pneumoniae K4725 clinical isolate after 24 hrs by microdilution method; assay type: functional; settings: K4725, 24 h; method in brief: as §1
Klebsiella pneumoniae [23] = assay: Antibacterial activity against New Delhi metallo-beta-lactamase 1-producing Klebsiella pneumoniae K6645 clinical isolate after 24 hrs by microdilution method; assay type: functional; settings: K6645, 24 h; method in brief: as §1
Klebsiella pneumoniae [24] = assay: Antibacterial activity against New Delhi metallo-beta-lactamase 1/oxacillinase 181-producing Klebsiella pneumoniae 50531633 clinical isolate after 24 hrs by microdilution method; assay type: functional; settings: Klebsiella pneumoniae, 50531633, 24 h; method in brief: as §1
Klebsiella pneumoniae [25] = assay: Antibacterial activity against Verona integron-encoded metallo-beta-lactamase 1-producing Klebsiella pneumoniae 50,667,959 clinical isolate after 24 hrs by microdilution method; assay type: functional; settings: Klebsiella pneumoniae, 50,667,959, 24 h; method in brief: as §1
Acinetobacter baumannii [26] = assay: Antibacterial activity against oxacillinase 58-producing Acinetobacter baumannii K12-21 clinical isolate after 24 hrs by microdilution method; assay type: functional; settings: K12-21, 24 h; method in brief: as §2
Acinetobacter baumannii [27] = assay: Antibacterial activity against oxacillinase 23-producing Acinetobacter baumannii K44-35 clinical isolate after 24 hrs by microdilution method; assay type: functional; settings: K44-35, 24 h; method in brief: as §2
Acinetobacter baumannii [28] = assay: Antibacterial activity against oxacillinase 24-producing Acinetobacter baumannii K55-13 clinical isolate after 24 hrs by microdilution method; assay type: functional; settings: K55-13, 24 h; method in brief: as §2
[29] = tested on: Staphylococcus epidermidis; assay: Antibiofilm activity against Staphylococcus epidermidis RP62A ATCC 35984/CCUG 31568 incubated for 24 +/- 2 hrs by crystal violet staining based assay; assay type: functional
Method in brief: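 Mature S. epidermidis RP62A biofilms: filtered overnight TSB culture adjusted to 2 McFarland, diluted in TSB with 1% glucose to about 6 × 10^6 CFU/ml, grown 24 ± 2 h at 37 °C static, then PBS-washed. Compounds in 50% TSBglu added for 24 ± 2 h at 37 °C. Biomass given as % of untreated control; ≥90% eradication threshold. Compounds tested at 2x, 5x and 10x MIC, 4-8 parallels on 2-3 plates, highest and lowest values excluded.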

SMILES	MIC [1] [µg/mL]	MIC [2] [µg/mL]	selectivity ratio [3]	MIC (Staphylococcus aureus [4]) [µg/mL]	MIC (Enterococcus sp.) [µg/mL]	MIC (Escherichia coli [5]) [µg/mL]	MIC (Pseudomonas aeruginosa [6]) [µg/mL]	MIC (Staphylococcus aureus [7]) [µg/mL]	MIC (Staphylococcus aureus [8]) [µg/mL]	MIC (Staphylococcus aureus [9]) [µg/mL]	MIC (Staphylococcus aureus [10]) [µg/mL]	MIC (Staphylococcus aureus [11]) [µg/mL]	MIC (Enterococcus faecium [12]) [µg/mL]	MIC (Enterococcus faecium [13]) [µg/mL]	MIC (Enterococcus faecium [14]) [µg/mL]	MIC (Enterococcus faecium [15]) [µg/mL]	MIC (Escherichia coli [16]) [µg/mL]	MIC (Escherichia coli [17]) [µg/mL]	MIC (Escherichia coli [18]) [µg/mL]	MIC (Pseudomonas aeruginosa [19]) [µg/mL]	other results
CC(C)(C)c1cc(C(C)(C)C)cc(S(=O)(=O)Nc2cc3ccccc3cc2C(=O)NCCNC(=N)N)c1.Cl	4	2	6	4	8	8	32 to 64	4	8	8	8	8	8	8	8	4	≥ 32	> 32	> 32	≥ 32	MIC (Pseudomonas aeruginosa [20]): > 64 µg/mL; MIC (Pseudomonas aeruginosa [21]): > 64 µg/mL; MIC (Klebsiella pneumoniae [22]): > 32 µg/mL; MIC (Klebsiella pneumoniae [23]): 32 µg/mL; MIC (Klebsiella pneumoniae [24]): > 32 µg/mL; MIC (Klebsiella pneumoniae [25]): ≥ 32 µg/mL; MIC (Acinetobacter baumannii [26]): 32 µg/mL; MIC (Acinetobacter baumannii [27]): 32 µg/mL; MIC (Acinetobacter baumannii [28]): 32 µg/mL; MBIC=>90 [29]: 40 µg/mL
CN(c1ccc(C(=O)NCCCNC(=N)N)cc1)S(=O)(=O)c1cc(C(C)(C)C)cc(C(C)(C)C)c1.Cl	4	2	14	4	8 to 16	16	8 to 16	8	8	8	8	8	16	16	8	16	≥ 32	≥ 32	≥ 32	32	MIC (Pseudomonas aeruginosa [20]): 32 µg/mL; MIC (Pseudomonas aeruginosa [21]): 32 µg/mL; MIC (Klebsiella pneumoniae [22]): ≥ 32 µg/mL; MIC (Klebsiella pneumoniae [23]): 32 µg/mL; MIC (Klebsiella pneumoniae [24]): ≥ 32 µg/mL; MIC (Klebsiella pneumoniae [25]): ≥ 32 µg/mL; MIC (Acinetobacter baumannii [26]): ≥ 32 µg/mL; MIC (Acinetobacter baumannii [27]): ≥ 32 µg/mL; MIC (Acinetobacter baumannii [28]): ≥ 32 µg/mL; MBIC=>90 [29]: 40 µg/mL
